In assay [1] the test system is Mus musculus. The assay is described as follows: In Vivo detection in Mice plasma after oral administration of 58.33 mg/kg detected in the form of AZT after 24 hr. The class given is functional, organism-based. Further details: dose 58.33 mg/kg.
Assay [2] concerns Mus musculus. The assay is described as follows: In Vivo detection of total AZT in Mice brains after oral administration of 58.33 mg/kg after 8 hr. The assay is classed as functional. Put shortly: (§1)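 Male Swiss mice (18–20 g) dosed orally with a 3 mM solution in […] vehicle; decapitated at 0.5–48 h. Brains were homogenized in acetonitrile-water (3:1), centrifuged at 6000g for 40 min at 4 °C, lyophilized, redissolved in water and filtered (0.45 µm). Reversed-phase C18 column-switching HPLC with diode-array detection; standard spiking; vehicle-fed controls. Three mice per point, triplicates.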

The subject of assay [3] is Mus musculus. The assay is described as follows: In Vivo detection of total AZT in Mice brains after oral administration of 58.33 mg/kg after 24 hr. The assay is classed as functional. Put shortly: as §1
Assay [4] relates to Mus musculus. Description: In Vivo detection in Mice plasma after oral administration of 58.33 mg/kg detected in the form of AZT after 2 hr. More on the design: dose 58.33 mg/kg. The assay is classed as functional, organism-based.
Assay [5] concerns Mus musculus. The assay is described as follows: In Vivo detection of total AZT in Mice brains after oral administration of 58.33 mg/kg after 48 hr. The class given is functional. Put shortly:
as §1

For assay [6], the species on record is Mus musculus. Description: In Vitro detection by Gray and Whittaker method for % of internalization by comparing with external nucleoside of 2000 nM/g. The class given is functional. Put shortly:
(§2)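 Crude synaptosomes from three mouse brains were prepared by Gray–Whittaker homogenization in 10% sucrose buffered with 5 mM Tris-HCl, pH 7.4. The 7000g pellet was resuspended and incubated with each nucleoside at 3 mM for 15 min at 37 °C, stopped by cold 10-fold dilution and washed twice. Internal nucleoside was extracted in acetonitrile–water (3:1) and measured by HPLC.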

The test system of assay [7] is Mus musculus. The assay is described as follows: In Vivo detection in Mice brains after oral administration of 58.33 mg/kg detected in the form of AZT phosphodiester 3 after 1 hr. The assay is classed as functional.
The test system of assay [8] is Mus musculus. Description: In Vivo detection in Mice plasma after oral administration of 58.33 mg/kg detected in the form of AZT phosphodiester 2 after 1 hr. The assay is classed as functional, organism-based. More on the design: dose 58.33 mg/kg. In short, it runs like this: (§3)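 Male Swiss mice (18–20 g, six weeks old) given the test substance or vehicle ([…]) by gavage as a 3 mM solution (1.5 µmol/mouse). Aortic blood was collected into heparinized tubes at 0.5–48 h and centrifuged at 13000g for 10 min. Plasma was stored at -22 °C and analysed by HPLC. Three mice were used per time point, in triplicate. Values were not corrected for recovery.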

Assay [9] relates to Mus musculus. The assay is described as follows: In Vivo detection in Mice plasma after oral administration of 58.33 mg/kg detected in the form of AZT phosphodiester 3 after 24 hr. The class given is functional, organism-based. Further details: dose 58.33 mg/kg. Put shortly: as §3
Assay [10] concerns Mus musculus. Description: In Vivo detection in Mice brains after oral administration of 58.33 mg/kg detected in the form of AZT 5`-P after 1 hr. The class given is functional.
Assay [11] concerns Mus musculus. Description: In Vivo detection in Mice plasma after oral administration of 58.33 mg/kg detected in the form of AZT phosphodiester 3 after 2 hr. The assay is classed as functional, organism-based. More on the design: dose 58.33 mg/kg. In short, it runs like this:
as §3

The test system of assay [12] is Mus musculus. Description: In Vivo detection in Mice plasma after oral administration of 58.33 mg/kg detected in the form of AZT 5`-P after 48 hr. The assay is classed as functional, organism-based. More on the design: dose 58.33 mg/kg.
Assay [13] relates to Mus musculus. The assay is described as follows: In Vivo detection in Mice plasma after oral administration of 58.33 mg/kg detected in the form of AZT phosphodiester 3 after 8 hr. Further details: dose 58.33 mg/kg. The assay is classed as functional, organism-based. Put shortly: as §3
In assay [14] the test system is Mus musculus. Description: In Vivo detection in Mice brains after oral administration of 58.33 mg/kg detected in the form of AZT after 8 hr. The class given is functional.
Assay [15] deals with Mus musculus. The assay is described as follows: In Vivo detection in Mice plasma after oral administration of 58.33 mg/kg detected in the form of AZT phosphodiester 3 after 4 hr. The class given is functional, organism-based. Further details: dose 58.33 mg/kg. Put shortly:
as §3

The species entered for assay [16] is Mus musculus. Description: In Vitro detection by Gray and Whittaker method for the total internal nucleoside. The class given is functional. In short, it runs like this: as §2
Assay [17] deals with Mus musculus. Description: In Vivo detection in Mice plasma after oral administration of 58.33 mg/kg detected in the form of AZT after 0.5 hr. The assay is classed as functional, organism-based. More on the design: dose 58.33 mg/kg.
Assay [18] deals with Mus musculus. The assay is described as follows: In Vivo detection in Mice plasma after oral administration of 58.33 mg/kg detected in the form of AZT phosphodiester 2 after 4 hr. The class given is functional, organism-based. Further details: dose 58.33 mg/kg. In short, it runs like this:
as §3

Assay [19] deals with Mus musculus. Description: In Vivo detection in Mice brains after oral administration of 58.33 mg/kg detected in the form of AZT 5`-P after 4 hr. The assay is classed as functional.
The subject of assay [20] is Mus musculus. The assay is described as follows: In Vivo detection in Mice plasma after oral administration of 58.33 mg/kg detected in the form of AZT 5`-P after 1 hr. The class given is functional, organism-based. More on the design: dose 58.33 mg/kg.
The subject of assay [21] is Mus musculus. The assay is described as follows: In Vivo detection in Mice brains after oral administration of 58.33 mg/kg detected in the form of AZT after 4 hr. The assay is classed as functional.
Assay [22] concerns Mus musculus. The assay is described as follows: In Vivo detection in Mice brains after oral administration of 58.33 mg/kg detected in the form of AZT phosphodiester 3 after 2 hr. The class given is functional.
Assay [23] concerns Mus musculus. Description: In Vivo detection of total AZT in Mice plasma after oral administration of 58.33 mg/kg after 1 hr. The class given is functional, organism-based. More on the design: dose 58.33 mg/kg. Put shortly:
as §3

Assay [24] has as its system Mus musculus. Description: In Vivo detection of total AZT in Mice plasma after oral administration of 58.33 mg/kg after 4 hr. The assay is classed as functional, organism-based. More on the design: dose 58.33 mg/kg. Put shortly: as §3
Assay [25] has as its system Mus musculus. The assay is described as follows: In Vivo detection of total AZT in Mice brains after oral administration of 41.63 mg/kg after 2 hr. The assay is classed as functional. In short, it runs like this:
as §1

The subject of assay [26] is Mus musculus. Description: In Vivo detection in Mice brains after oral administration of 41.63 mg/kg detected in the form of AZT phosphodiester 2 after 2 hr. The assay is classed as functional.
Assay [27] deals with Mus musculus. Description: In Vivo detection in Mice plasma after oral administration of 41.63 mg/kg detected in the form of AZT after 48 hr. Further details: dose 41.63 mg/kg. The class given is functional, organism-based.
In assay [28] the test system is Mus musculus. The assay is described as follows: In Vivo detection in Mice brains after oral administration of 41.63 mg/kg detected in the form of AZT phosphodiester 2 after 0.5 hr. The assay is classed as functional.
Assay [29] deals with Mus musculus. Description: In Vivo detection in Mice brains after oral administration of 41.63 mg/kg detected in the form of AZT after 48 hr. The assay is classed as functional.
For assay [30], the system named is Mus musculus. Description: In Vivo detection in Mice brains after oral administration of 41.63 mg/kg detected in the form of AZT after 4 hr. The class given is functional.
In assay [31] the test system is Mus musculus. The assay is described as follows: In Vivo detection in Mice plasma after oral administration of 41.63 mg/kg detected in the form of AZT after 4 hr. Further details: dose 41.63 mg/kg. The class given is functional, organism-based.
Assay [32] has as its system Mus musculus. Description: In Vivo detection in Mice plasma after oral administration of 41.63 mg/kg detected in the form of AZT 5`-P after 24 hr. The assay is classed as functional, organism-based. More on the design: dose 41.63 mg/kg.
In assay [33] the test system is Mus musculus. Description: In Vivo detection of total AZT in Mice plasma after oral administration of 41.63 mg/kg after 8 hr. Further details: dose 41.63 mg/kg. The assay is classed as functional, organism-based. Put shortly:
as §3

Assay [34] deals with Mus musculus. The assay is described as follows: In Vivo detection of total AZT in Mice brains after oral administration of 41.63 mg/kg after 48 hr. The class given is functional. Put shortly:
as §1

The test system of assay [35] is Mus musculus. Description: In Vivo detection of total AZT in Mice brains after oral administration of 41.63 mg/kg after 1 hr. The class given is functional. Put shortly:
as §1

The subject of assay [36] is Mus musculus. The assay is described as follows: In Vivo detection of total AZT in Mice plasma after oral administration of 41.63 mg/kg after 0.5 hr. More on the design: dose 41.63 mg/kg. The assay is classed as functional, organism-based. In short, it runs like this: as §3
For assay [37], the system named is Mus musculus. Description: In Vivo detection in Mice plasma after oral administration of 41.63 mg/kg detected in the form of AZT phosphodiester 2 after 48 hr. The class given is functional, organism-based. Further details: dose 41.63 mg/kg.
Assay [38] has as its system Mus musculus. The assay is described as follows: In Vivo detection in Mice brains after oral administration of 41.63 mg/kg detected in the form of AZT phosphodiester 2 after 8 hr. The class given is functional.
Assay [39] relates to Mus musculus. Description: In Vivo detection in Mice plasma after oral administration of 41.63 mg/kg detected in the form of AZT after 2 hr. The class given is functional, organism-based. Further details: dose 41.63 mg/kg.

With `CCCCCCCCCCCCCCCCOP(=O)(OCCO[C@H]1O[C@H](CO)[C@@H](O)[C@H](O)[C@@H]1O)OCC1OC(n2cc(C)c(=O)[nH]c2=O)CC1N=[N+]=[N-]` (stereo partly specified), the Plasma content in [1] turned out to be 0 nM ml-1; in assay [4], 1.4 nM ml-1; in assay [8] it was 0 nM ml-1; in assay [9] it was 0 nM ml-1; in assay [11], 0 nM ml-1; in assay [12], 14.2 nM ml-1. Also, the Plasma content is 0 nM ml-1 in assay [13]; 0 nM ml-1 in assay [15]; 1.6 nM ml-1 in [17]; 0 nM ml-1 in [18]; 12.7 nM ml-1 in assay [20]; 14 nM ml-1 in assay [23]. For the same compound, the Plasma content in assay [24] turned out to be 5.3 nM ml-1. Also, the Brain content in [2] was 113 nmol/g; in [3], 87.9 nM ml-1; in assay [5] it was 63.5 nM ml-1; in [7], 0 nmol/g; in assay [10] it was 147 nmol/g; in assay [14] it was 2 nmol/g. The Brain content in assay [16] came to 567.8 nM/g; in [19], 114 nmol/g; in assay [21] it was 1 nmol/g; in assay [22], 0 nmol/g. In assay [6], the Internalisation is recorded as 6.24%.
Turning to `Cc1cn([C@H]2C[C@H](N=[N+]=[N-])[C@@H](COP(=O)(O)OCCO[C@H]3O[C@H](CO)[C@@H](O)[C@H](O)[C@@H]3O)O2)c(=O)[nH]c1=O`, the Brain content in [25] came to 26.2 nM ml-1; in [26], 5.2 nM ml-1; in assay [28], 5.8 nM ml-1; in [29] it was 0.8 nmol/g; in assay [30], 0.9 nmol/g; in assay [16], 8.3 nM/g. In addition, the Brain content turned out to be 51.8 nM ml-1 in [34], 97.7 nmol/g in assay [35] and 8.9 nmol/g in [38]. For the same compound, the Internalisation in [6] came out at 0.1%. Further, the Plasma content in [27] was 0 nM ml-1; in assay [31], 0 nM ml-1; in assay [32], 26.8 nM ml-1; in assay [33] it was 5.7 nM ml-1; in [36] it was 56.5 nM ml-1; in assay [37], 0 nM ml-1. For the same compound, the Plasma content in [39] stood at 3.1 nM ml-1.

These data come from ChEMBL document CHEMBL1125520, “Improved brain delivery of AZT using a glycosyl phosphotriester prodrug” (1992).
